Data on four compounds can be found in ChEMBL document CHEMBL1133715, “Dual function glutamate-related ligands: discovery of a novel, potent inhibitor of glutamate carboxypeptidase II possessing mGluR3 agonist activity” (J Med Chem, 2000).

Where “and” joins values, the source holds several entries; their conditions need not be identical. Identical values can stand only once. Calls of active or inactive are those of the source. The rule behind the calls is not given here.

A word on the EC50: it is the concentration at which the effect is half-maximal. What is called inhibition is the drop in the measured response relative to a control, in per cent.

The target in test [1] is Metabotropic glutamate receptor 3 (Homo sapiens, UniProt Q14832). Nature of the test: Agonist potency against cloned Metabotropic glutamate receptor 3. The class given is functional. The essentials: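 mGluR3 activity was measured on a chimeric mGluR3/1a receptor, which carries mGluR3 pharmacology but couples to phospholipase C. Agonist response was read as accumulation of inositol phosphates.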
Metabotropic glutamate receptor 3, sequence (Q14832 whole entry): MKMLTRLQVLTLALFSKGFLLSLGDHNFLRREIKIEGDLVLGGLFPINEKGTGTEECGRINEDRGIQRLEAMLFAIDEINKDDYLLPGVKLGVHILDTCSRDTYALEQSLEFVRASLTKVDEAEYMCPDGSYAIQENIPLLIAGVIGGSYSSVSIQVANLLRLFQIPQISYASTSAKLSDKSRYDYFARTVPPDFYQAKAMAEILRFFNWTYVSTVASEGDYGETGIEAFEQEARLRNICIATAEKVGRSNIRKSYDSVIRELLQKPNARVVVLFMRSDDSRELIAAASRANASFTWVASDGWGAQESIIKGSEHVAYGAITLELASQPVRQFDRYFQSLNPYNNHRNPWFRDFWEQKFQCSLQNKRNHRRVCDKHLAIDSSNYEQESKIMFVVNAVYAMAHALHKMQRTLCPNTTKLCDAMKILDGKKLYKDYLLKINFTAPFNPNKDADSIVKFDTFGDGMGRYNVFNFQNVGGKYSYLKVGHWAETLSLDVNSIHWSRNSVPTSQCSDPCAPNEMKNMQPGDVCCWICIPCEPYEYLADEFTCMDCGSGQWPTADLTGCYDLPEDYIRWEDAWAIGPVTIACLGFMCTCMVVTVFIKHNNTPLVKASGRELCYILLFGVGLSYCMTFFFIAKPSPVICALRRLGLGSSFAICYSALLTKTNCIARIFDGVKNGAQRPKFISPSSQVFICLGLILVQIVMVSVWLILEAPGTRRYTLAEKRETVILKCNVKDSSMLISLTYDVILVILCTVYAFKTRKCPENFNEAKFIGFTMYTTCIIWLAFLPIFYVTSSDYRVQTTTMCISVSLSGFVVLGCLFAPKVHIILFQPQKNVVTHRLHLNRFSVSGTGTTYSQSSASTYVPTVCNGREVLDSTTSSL

The test system of test [2] is CHO. Description: Inhibitory activity against N-acetyl-L-aspartyl-L-glutamate (NAAG) peptidase of rat stably expressed in CHO cells at 100 uM. The format is cell-based.
In test [3] the test system is CHO. Description: Inhibitory activity against N-acetyl-L-aspartyl-L-glutamate (NAAG) peptidase of rat stably expressed in CHO cells at 100 uM; NA=no activity. The format is cell-based.

In turn, `O=C(O)CC[C@H](CP(=O)(O)C[C@H](CCC(=O)O)C(=O)O)C(=O)O` gave an EC50 in test [1] of 33 µM. As to `O=C(O)CCC(CP(=O)(O)CC(CCC(=O)O)C(=O)O)C(=O)O` (stereo unspecified), in the test on CHO [2], the inhibition is 21.7% and 6.9% and 22.3%. Besides, the EC50 in test [1] is 39 µM and 45 µM and 51 µM.

Regarding `O=C(O)CCC(CC(=O)CC(CCC(=O)O)C(=O)O)C(=O)O` (stereo unspecified), the EC50 in test [1] was above 300 µM. Besides, in the test on CHO [3], the inhibition entry is “inactive”. `O=C(O)CCC(=O)CC(CCC(=O)O)C(=O)O` (stereo unspecified): in the test on CHO [2], the inhibition was determined as 35%.
